According to PMC3581696 (The Journal of General Physiology, 2013):
Where a chain is given by its changes, count along the chain named. “And” between values parts separate entries of the source, which are not always exact repeats. Equal entries are not always repeated.

Tests used:
mEAG1 channel = molecular target: T1, mEAG1 channel (Mus musculus, UniProt Q60603); assay: Inside-out patch-clamp of wild-type mEAG1 channels expressed in Xenopus oocytes; format: cell-based
T1 sequence (Q60603 1-989): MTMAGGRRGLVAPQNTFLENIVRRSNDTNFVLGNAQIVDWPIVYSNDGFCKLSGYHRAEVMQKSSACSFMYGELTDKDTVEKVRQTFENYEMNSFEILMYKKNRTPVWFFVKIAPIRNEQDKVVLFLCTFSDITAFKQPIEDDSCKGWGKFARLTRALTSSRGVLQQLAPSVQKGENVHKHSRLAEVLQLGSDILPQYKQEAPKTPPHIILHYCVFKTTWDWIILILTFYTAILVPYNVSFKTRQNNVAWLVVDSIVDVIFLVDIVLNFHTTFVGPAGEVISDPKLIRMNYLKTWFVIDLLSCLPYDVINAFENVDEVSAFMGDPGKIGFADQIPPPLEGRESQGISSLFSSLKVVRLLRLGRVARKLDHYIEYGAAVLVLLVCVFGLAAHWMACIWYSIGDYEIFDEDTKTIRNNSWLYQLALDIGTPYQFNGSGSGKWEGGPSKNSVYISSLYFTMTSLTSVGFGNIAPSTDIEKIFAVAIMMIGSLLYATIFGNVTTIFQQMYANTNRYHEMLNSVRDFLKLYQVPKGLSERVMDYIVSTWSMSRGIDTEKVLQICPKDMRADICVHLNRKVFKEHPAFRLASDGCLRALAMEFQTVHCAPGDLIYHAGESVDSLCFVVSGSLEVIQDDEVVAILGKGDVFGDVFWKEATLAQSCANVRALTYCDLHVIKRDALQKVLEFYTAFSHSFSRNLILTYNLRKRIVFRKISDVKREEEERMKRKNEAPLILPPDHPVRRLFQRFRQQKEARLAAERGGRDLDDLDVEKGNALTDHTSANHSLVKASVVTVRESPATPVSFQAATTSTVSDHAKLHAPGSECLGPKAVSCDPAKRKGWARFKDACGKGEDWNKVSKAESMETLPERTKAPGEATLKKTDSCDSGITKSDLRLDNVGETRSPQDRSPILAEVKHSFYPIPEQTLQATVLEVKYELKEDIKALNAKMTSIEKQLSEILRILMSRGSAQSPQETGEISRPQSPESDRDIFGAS

mEAG1 Y699A channels = molecular target: T2, mEAG1 Y699A channels (Mus musculus, UniProt Q60603, Y699A); assay: Inside-out patch-clamp of intrinsic ligand mutant channels; format: cell-based
T2 sequence (Q60603 1-989 Y699A): T1 sequence (Q60603 1-989) with Y699A
How it was run: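 mEAG1 mutant cRNA was injected into defolliculated Xenopus oocytes, and the vitelline membrane was removed. Inside-out patches were bathed in symmetric 130 mM KCl, 10 mM HEPES, 0.2 mM EDTA, pH 7.2, holding at −100 mV. Steps of 0.1 s from −140 to +50 mV (10-mV increments) were followed by −120 mV tails, without or with 30 µM flavonoid. Peak tails were normalized and Boltzmann-fitted. Deactivation time constant came from single-exponential fits of the −120 mV tail after +50 mV; two-tailed t test.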

[1] = molecular target: T3, Y699A mutant CNBHD from mEAG1 (Mus musculus, UniProt Q60603, Y699A); assay: Fisetin fluorescence anisotropy binding assay, Y699A CNBHD; details: Kd (apparent affinity), 5 µM fisetin, fit with Eq. 7
T3 sequence (Q60603 552-724 Y699A): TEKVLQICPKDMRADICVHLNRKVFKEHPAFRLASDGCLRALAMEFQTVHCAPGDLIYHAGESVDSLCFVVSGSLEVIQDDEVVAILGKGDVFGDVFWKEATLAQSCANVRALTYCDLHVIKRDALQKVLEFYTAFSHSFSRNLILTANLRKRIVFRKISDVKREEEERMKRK

[2] = Solubility limit in recording / aqueous solutions; format: physicochemical; details: recording solutions, aqueous buffer

O=c1c(O)c(-c2ccc(O)c(O)c2)oc2cc(O)ccc12 [Fisetin, 2-(3,4-dihydroxyphenyl)-3,7-dihydroxychromen-4-one]
Hill coefficient, deactivation time constant versus fisetin plot (mEAG1 channel): 1.2
Hill coefficient, ΔV1/2 versus fisetin plot (mEAG1 channel): 2.2
effect on mEAG1 currents at high concentration (mEAG1 channel; concentrations of 100 µM and higher): inhibited mEAG1 currents
time constant of deactivation (mEAG1 channel; with 30 µM fisetin, at −120 mV after step to +50 mV, 4.5 ± 0.8 ms without, n = 6): 7.2 ± 1.0 ms
time constant of deactivation (single tail current of Fig. 3 C) (mEAG1 channel; with 30 µM fisetin, tail current at −120 mV after step to 50 mV, 5.3 ms before): 13.9 ms
V1/2 of the conductance–voltage relationship (mEAG1 channel; with 30 µM fisetin, −41.9 ± 4.1 mV without, n = 6): −55.4 ± 3.7 mV
potentiation of mEAG1 Y699A channels (mEAG1 Y699A channels; 30 µM fisetin): did not potentiate
time constant of deactivation (mEAG1 Y699A channels; with 30 µM fisetin, at −120 mV, 5.0 ± 0.4 ms without, n = 10, P = 0.06): 6.4 ± 0.6 ms
V1/2 of the conductance–voltage relationship (mEAG1 Y699A channels; with 30 µM fisetin, −54.9 ± 3.5 mV without, n = 10, P = 0.65): −57.2 ± 3.6 mV
Kd [1]: 30 µM and ≥ 30 µM
solubility [2]: ≤ 150 µM
